Results taken from ChEMBL document CHEMBL4350958, “Rational Design of Short Peptide Variants by Using Kunitzin-RE, an Amphibian-Derived Bioactivity Peptide, for Acquired Potent Broad-Spectrum Antimicrobial and Improved Therapeutic Potential of Commensalism Coinfection of Pathogens” (J Med Chem, 2019).
Converted amounts (≈) assume the structure as drawn. Where a SMILES comes first, the peptide text is derived from it.

How the values were obtained:
Staphylococcus aureus [1] = assay: Antibacterial activity against Staphylococcus aureus ATCC 29213 measured after 18 to 24 hrs in presence of NH4Cl; format: functional
Outline: (§1)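 MIC broth microdilution (MHB, 0.2% BSA peptide diluent, A492, 95% inhibition) run in the presence of physiological salts at final concentrations of 6 μM NH4Cl or 8 μM ZnCl2. Three independent assays, each with three technical replicates.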

Candida parapsilosis = assay: Antifungal activity against Candida parapsilosis cgmcc2.3989 measured after 48 hrs by broth microdilution method; format: functional; conditions: Lodderomyces parapsilosis, cgmcc2.3989, 48 h
Outline: (§2)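 Modified CLSI M27-A2 microdilution. Yeast colonies were diluted in MOPS-buffered RPMI 1640 to a final (0.5–1) × 10^3 CFU mL−1 and mixed with an equal volume of peptide serially diluted in 0.2% BSA. After 48 h at 28 °C, MIC was read at A492 as the lowest concentration inhibiting 95% of growth. At least three independent experiments, each with three technical replicates.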

Staphylococcus aureus [2] = assay: Antibacterial activity against Staphylococcus aureus ATCC 29213 measured after 18 to 24 hrs in presence of ZnCl2; format: functional; outline: as §1
Pseudomonas aeruginosa = assay: Antibacterial activity against Pseudomonas aeruginosa ATCC 27853 measured after 24 hrs; format: functional; conditions: ATCC 27853, 24 h
Outline: (§3)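 Broth microdilution adapted from NCCLS. Mid-log bacteria were diluted in MHB to a final (0.5–1) × 10^5 CFU mL−1. Peptides were serially diluted in 0.2% BSA and mixed with an equal volume of cells. After 24 h at 37 °C, MIC was read at A492 as the lowest concentration inhibiting 95% of growth. At least three independent experiments, each with three technical replicates.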

Escherichia coli [3] = assay: Bactericidal activity against Escherichia coli 078 incubated for 24 hrs followed by replating on agar plate and measured after overnight incubation; format: functional; conditions: Escherichia coli, 078, 24 h; read-out: MBC>99.9
Outline: (§4)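 After the 24 h, 37 °C MHB microdilution (0.5–1 × 10^5 CFU mL−1 inoculum, peptides diluted in 0.2% BSA), 50 μL from each well was plated on agar and incubated overnight. MBC was taken as the lowest concentration killing >99.9% of cells. Three or more independent experiments, each with triplicate technical replicates.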

Erythrocyte = assay: Hemolytic activity in human RBC measured after 1 hr; format: ADME, cell-based
Outline: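 Fresh healthy-donor human erythrocytes at ~1% (v/v) in PBS pH 7.4, mixed 1:1 with peptide (1–128 µM), 1 h at 37 °C. After centrifugation at 1000×g, supernatant hemoglobin read at 576 nm. Untreated cells set 0% and 0.1% Triton X-100 set 100%. MHC defined as the concentration giving >10% hemolysis. Three or more independent experiments, triplicates.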

Escherichia coli [4] = assay: Bactericidal activity against Escherichia coli ATCC 25922 incubated for 24 hrs followed by replating on agar plate and measured after overnight incubation; format: functional; conditions: ATCC 25922, 24 h, read-out: MBC>99.9; outline: as §4
Candida albicans [5] = assay: Antifungal activity against Candida albicans cgmcc2.2086 measured after 48 hrs in presence of MgCl by broth microdilution method; format: functional; conditions: cgmcc2.2086, 48 h
Salmonella typhimurium [6] = assay: Antibacterial activity against Salmonella typhimurium ATCC 14028 measured after 24 hrs; format: functional, Salmonella enterica subsp. enterica serovar Typhimurium; conditions: Salmonella enterica, ATCC 14028, 24 h; outline: as §3
[7] = Therapeutic index, ratio of MHC10 for hemolytic activity in human RBC to MIC95 against Staphylococcus aureus ATCC 25923; format: toxicity; conditions: human red blood cells (erythrocytes), read-out: TI
Outline: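 Therapeutic index = MHC divided by MIC. MHC is the lowest concentration giving >10% lysis of human RBC (1 h, 37 °C, 1-128 µM, A576). MIC is 95% growth inhibition by broth microdilution: bacteria in MHB 24 h at 37 °C; Candida in MOPS-buffered RPMI 1640 at (0.5–1) × 10^3 CFU mL−1, 48 h at 28 °C.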

Escherichia coli [8] = assay: Antibacterial activity against Escherichia coli ATCC 25922 measured after 18 to 24 hrs in presence of ZnCl2; format: functional
Candida albicans [9] = assay: Antifungal activity against Candida albicans cgmcc2.2086 measured after 48 hrs by broth microdilution method; format: functional; conditions: cgmcc2.2086, 48 h; outline: as §2
Escherichia coli [10] = assay: Antibacterial activity against Escherichia coli ATCC 25922 measured after 18 to 24 hrs in presence of FeCl3; format: functional
Salmonella typhimurium [11] = assay: Antibacterial activity against Salmonella typhimurium C7731 measured after 24 hrs; format: functional, Salmonella enterica subsp. enterica serovar Typhimurium; conditions: Salmonella enterica, C7731, 24 h; outline: as §3
Escherichia coli [12] = assay: Antibacterial activity against Escherichia coli ATCC 25922 measured after 18 to 24 hrs in presence of NaCl; format: functional
[13] = Bactericidal activity against Salmonella pullorum ATCC 7913 incubated for 24 hrs followed by replating on agar plate and measured after overnight incubation; format: functional, Salmonella enterica subsp. enterica serovar Pullorum; conditions: Salmonella enterica, ATCC 7913, 24 h; read-out: MBC>99.9
Outline: (§5)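 Mid-log bacteria diluted in MHB to (0.5–1) × 10^5 CFU/mL and mixed 1:1 with peptide serially diluted in 0.2% BSA. After 24 h at 37 °C, 50 μL of each mixture was plated on agar and incubated overnight. MBC taken as the lowest concentration killing >99.9% of cells. At least three independent experiments, each with three technical replicates.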

Salmonella typhimurium [14] = assay: Bactericidal activity against Salmonella typhimurium C7731 incubated for 24 hrs followed by replating on agar plate and measured after overnight incubation; format: functional, Salmonella enterica subsp. enterica serovar Typhimurium; conditions: Salmonella enterica, C7731, 24 h; read-out: MBC>99.9; outline: as §5
Salmonella typhimurium [15] = assay: Bactericidal activity against Salmonella typhimurium ATCC 14028 incubated for 24 hrs followed by replating on agar plate and measured after overnight incubation; format: functional, Salmonella enterica subsp. enterica serovar Typhimurium; conditions: Salmonella enterica, ATCC 14028, 24 h; read-out: MBC>99.9; outline: as §5
Candida tropicalis = assay: Antifungal activity against Candida tropicalis cgmcc2.1975 measured after 48 hrs by broth microdilution method; format: functional; conditions: cgmcc2.1975, 48 h; outline: as §2
Staphylococcus aureus [16] = assay: Antibacterial activity against Staphylococcus aureus ATCC 29213 measured after 18 to 24 hrs in presence of KCl; format: functional
Escherichia coli [17] = assay: Antibacterial activity against Escherichia coli ATCC 25922 measured after 24 hrs; format: functional; conditions: ATCC 25922, 24 h; outline: as §3
Staphylococcus aureus [18] = assay: Bactericidal activity against methicillin-resistant Staphylococcus aureus ATCC 43300 incubated for 24 hrs followed by replating on agar plate and measured after overnight incubation; format: functional; conditions: ATCC 43300, 24 h, read-out: MBC>99.9
Outline: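 After the 24 h, 37 °C MHB microdilution MIC assay, 50 μL from each well was plated on agar and incubated overnight. MBC taken as lowest peptide concentration killing >99.9% of cells. At least three independent experiments, each with three technical replicates.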

H-AARIILRNRFR-NH2 gave an MIC95 (Staphylococcus aureus [1]) greater than 128 µM, an MIC95 (Candida parapsilosis) greater than 128 µM and an MIC95 (Staphylococcus aureus [2]) greater than 128 µM. The MIC95 (Pseudomonas aeruginosa) was greater than 128 µM, the MBC (Escherichia coli [3]) was 32 µM and the MHC10 (Erythrocyte) was greater than 128 µM. It also gave an MBC (Escherichia coli [4]) of 64 µM, an MIC95 (Candida albicans [5]) greater than 128 µM and an MIC95 (Salmonella typhimurium [6]) of 32 µM. It also gave a selectivity ratio [7] of 2, an MIC95 (Escherichia coli [8]) of 32 µM and an MIC95 (Candida albicans [9]) greater than 128 µM. The MIC95 (Escherichia coli [10]) was 32 µM, the MIC95 (Salmonella typhimurium [11]) was 32 µM and the MIC95 (Escherichia coli [12]) was 128 µM. It also gave an MBC [13] of 32 µM, an MBC (Salmonella typhimurium [14]) of 128 µM and an MBC (Salmonella typhimurium [15]) of 64 µM. It also gave an MIC95 (Candida tropicalis) greater than 128 µM, an MIC95 (Staphylococcus aureus [16]) greater than 128 µM and an MIC95 (Escherichia coli [17]) of 32 µM.

`CC(C)(O/N=C(\C(=O)N[C@@H]1C(=O)N2C(C(=O)[O-])=C(C[n+]3ccccc3)CS[C@H]12)c1csc(N)n1)C(=O)O` [CEFTAZIDIME] gave an MIC95 (Staphylococcus aureus [1]) of 16 µM, an MIC95 (Candida parapsilosis) greater than 128 µM and an MIC95 (Staphylococcus aureus [2]) of 16 µM. The MIC95 (Pseudomonas aeruginosa) was 2 µM (≈ 1.09 µg/mL), the MBC (Escherichia coli [3]) was 0.5 µM (≈ 0.273 µg/mL) and the MBC (Escherichia coli [4]) was 2 µM (≈ 1.09 µg/mL). It also gave an MIC95 (Candida albicans [5]) greater than 128 µM, an MBC (Staphylococcus aureus [18]) of 32 µM (≈ 17.5 µg/mL) and an MIC95 (Salmonella typhimurium [6]) of 1 µM (≈ 0.547 µg/mL). It also gave an MIC95 (Escherichia coli [8]) of 2 µM, an MIC95 (Candida albicans [9]) greater than 128 µM and an MIC95 (Escherichia coli [10]) of 2 µM. It also gave an MIC95 (Salmonella typhimurium [11]) of 1 µM (≈ 0.547 µg/mL), an MIC95 (Escherichia coli [12]) of 4 µM and an MBC [13] of 2 µM (≈ 1.09 µg/mL). The MBC (Salmonella typhimurium [14]) was 1 µM (≈ 0.547 µg/mL), the MBC (Salmonella typhimurium [15]) was 1 µM (≈ 0.547 µg/mL) and the MIC95 (Candida tropicalis) was greater than 128 µM. For the same molecule, the MIC95 (Staphylococcus aureus [16]) was 16 µM and the MIC95 (Escherichia coli [17]) was 2 µM (≈ 1.09 µg/mL).

Molecule `CC[C@H](C)[C@H](NC(=O)[C@H](CCCCN)NC(=O)[C@H](C)NC(=O)[C@H](C)N)C(=O)N[C@H](C(=O)N[C@@H](CC(C)C)C(=O)N[C@@H](CC(N)=O)C(=O)N1CCC[C@H]1C(=O)N[C@@H](CCCCN)C(=O)N[C@@H](Cc1ccccc1)C(=O)N[C@@H](CCCNC(=N)N)C(=O)N[C@@H](CS)C(=O)N[C@@H](CCCCN)C(=O)N[C@@H](C)C(=O)N[C@@H](C)C(=O)N[C@@H](Cc1ccccc1)C(=O)N[C@@H](CS)C(N)=O)[C@@H](C)CC` (H-AAKIILNPKFRCKAAFC-NH2) has an MIC95 (Staphylococcus aureus [1]) greater than 128 µM, an MIC95 (Candida parapsilosis) greater than 128 µM and an MIC95 (Staphylococcus aureus [2]) greater than 128 µM. The MIC95 (Pseudomonas aeruginosa) was greater than 128 µM, the MHC10 (Erythrocyte) was 32 µM and the MBC (Escherichia coli [4]) was 64 µM (≈ 121 µg/mL). For the same molecule, the MIC95 (Candida albicans [5]) was greater than 128 µM, the MIC95 (Salmonella typhimurium [6]) was 64 µM (≈ 121 µg/mL) and the selectivity ratio [7] was 0.3. For the same molecule, the MIC95 (Escherichia coli [8]) was 64 µM, the MIC95 (Candida albicans [9]) was greater than 128 µM and the MIC95 (Escherichia coli [10]) was 32 µM. The MIC95 (Salmonella typhimurium [11]) was greater than 128 µM, the MIC95 (Escherichia coli [12]) was greater than 128 µM and the MBC [13] was greater than 128 µM. For the same molecule, the MBC (Salmonella typhimurium [15]) was 128 µM (≈ 242 µg/mL), the MIC95 (Candida tropicalis) was greater than 128 µM and the MIC95 (Staphylococcus aureus [16]) was greater than 128 µM. It also gave an MIC95 (Escherichia coli [17]) of 32 µM (≈ 60.6 µg/mL).

For H-AAKIILNPKFR-NH2, the MIC95 (Staphylococcus aureus [1]) was greater than 128 µM, the MIC95 (Candida parapsilosis) was greater than 128 µM and the MIC95 (Staphylococcus aureus [2]) was greater than 128 µM. The MIC95 (Pseudomonas aeruginosa) was greater than 128 µM, the MHC10 (Erythrocyte) was greater than 128 µM and the MIC95 (Candida albicans [5]) was greater than 128 µM. The MIC95 (Salmonella typhimurium [6]) was greater than 128 µM, the selectivity ratio [7] was 2 and the MIC95 (Escherichia coli [8]) was greater than 128 µM. The MIC95 (Candida albicans [9]) was greater than 128 µM, the MIC95 (Escherichia coli [10]) was greater than 128 µM and the MIC95 (Salmonella typhimurium [11]) was greater than 128 µM. It also gave an MIC95 (Escherichia coli [12]) greater than 128 µM, an MIC95 (Candida tropicalis) greater than 128 µM and an MIC95 (Staphylococcus aureus [16]) greater than 128 µM. It also gave an MIC95 (Escherichia coli [17]) greater than 128 µM.

H-AARIILRPRFR-NH2 gave an MIC95 (Staphylococcus aureus [1]) greater than 128 µM, an MIC95 (Candida parapsilosis) greater than 128 µM and an MIC95 (Staphylococcus aureus [2]) greater than 128 µM. The MIC95 (Pseudomonas aeruginosa) was greater than 128 µM, the MBC (Escherichia coli [3]) was 16 µM and the MHC10 (Erythrocyte) was greater than 128 µM. For the same molecule, the MBC (Escherichia coli [4]) was 32 µM, the MIC95 (Candida albicans [5]) was greater than 128 µM and the MIC95 (Salmonella typhimurium [6]) was 16 µM. The selectivity ratio [7] was 2, the MIC95 (Escherichia coli [8]) was 32 µM and the MIC95 (Candida albicans [9]) was greater than 128 µM. For the same molecule, the MIC95 (Escherichia coli [10]) was 16 µM, the MIC95 (Salmonella typhimurium [11]) was 16 µM and the MIC95 (Escherichia coli [12]) was 128 µM. For the same molecule, the MBC [13] was 64 µM, the MBC (Salmonella typhimurium [14]) was 32 µM and the MBC (Salmonella typhimurium [15]) was 32 µM. The MIC95 (Candida tropicalis) was greater than 128 µM, the MIC95 (Staphylococcus aureus [16]) was greater than 128 µM and the MIC95 (Escherichia coli [17]) was 16 µM.
